Active and inactive are the calls of the source. The calls are words filed in the database; no cut-off is given here.
Key:
[1] = biological target: T1, Proteinase-activated receptor 1 (Homo sapiens, UniProt P25116); assay: (§1) Antagonist activity at PAR1 in human EAhy926 cells assessed as inhibition of TFLLRN-NH2-induced intracellular calcium mobilization pretreated for 15 mins followed by TFLLRN-NH2 addition measured at 5 secs interval for 250 secs by Fluo-4/AM dye based fluorescence assay; assay type: functional, cell-based
T1 sequence (P25116 whole entry): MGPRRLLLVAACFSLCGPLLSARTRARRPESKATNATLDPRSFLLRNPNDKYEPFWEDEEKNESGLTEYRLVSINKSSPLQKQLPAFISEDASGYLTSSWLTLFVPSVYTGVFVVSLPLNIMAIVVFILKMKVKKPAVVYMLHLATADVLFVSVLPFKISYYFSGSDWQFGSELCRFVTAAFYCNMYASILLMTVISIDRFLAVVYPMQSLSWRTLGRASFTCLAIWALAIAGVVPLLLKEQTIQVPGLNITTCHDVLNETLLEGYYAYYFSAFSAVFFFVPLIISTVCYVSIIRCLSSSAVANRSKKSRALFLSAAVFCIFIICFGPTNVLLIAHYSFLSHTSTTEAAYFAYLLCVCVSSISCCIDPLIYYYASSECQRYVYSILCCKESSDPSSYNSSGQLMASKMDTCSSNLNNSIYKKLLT
Method in brief: (§2)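 EA.hy926 cells were used at passage 2–11, seeded at 25,000/well and grown 40–48 h at 37 °C to >80% confluence. Cells were loaded with Fluo-4/AM (2 μM) in HBSS-HEPES containing 2.5 mM probenecid, pH 7.4, for 40–50 min, then washed twice. Antagonist in 10% DMSO vehicle was added for 15 min at 37 °C before agonist. Agonist was 5 μM TFLLRN-NH₂; ex 485/em 525 nm.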

[2] = biological target: Proteinase-activated receptor 2 (Homo sapiens) (UniProt P55085); assay type: functional, cell-based; conditions: 0.316 uM
[3] = biological target: T2, Proteinase-activated receptor 1 (Homo sapiens) (UniProt P25116); assay type: functional, cell-based; conditions: 0.316 uM
T2 sequence (whole entry): T1 sequence (P25116 whole entry)

[4] = biological target: T2, Proteinase-activated receptor 1 (Homo sapiens); conditions: 0.316 uM
[5] = biological target: T2, Proteinase-activated receptor 1 (Homo sapiens); assay: Antagonist activity at PAR1 in human EAhy926 cells assessed as inhibition of TFLLRN-NH2-induced intracellular calcium mobilization at 10 uM pretreated for 15 mins followed by TFLLRN-NH2 addition measured at 5 secs interval for 250 secs by Fluo-4/AM dye based fluorescence assay; assay type: functional, cell-based
[6] = biological target: T3, Proteinase-activated receptor 2 (Homo sapiens, UniProt P55085); assay: Antagonist activity at PAR2 in human EAhy926 cells assessed as inhibition of SLIGKV-NH2-induced intracellular calcium mobilization pretreated for 15 mins followed by SLIGKV-NH2 addition measured at 5 secs interval for 250 secs by Fluo-4/AM dye based fluorescence assay; assay type: functional, cell-based
T3 sequence (P55085 whole entry): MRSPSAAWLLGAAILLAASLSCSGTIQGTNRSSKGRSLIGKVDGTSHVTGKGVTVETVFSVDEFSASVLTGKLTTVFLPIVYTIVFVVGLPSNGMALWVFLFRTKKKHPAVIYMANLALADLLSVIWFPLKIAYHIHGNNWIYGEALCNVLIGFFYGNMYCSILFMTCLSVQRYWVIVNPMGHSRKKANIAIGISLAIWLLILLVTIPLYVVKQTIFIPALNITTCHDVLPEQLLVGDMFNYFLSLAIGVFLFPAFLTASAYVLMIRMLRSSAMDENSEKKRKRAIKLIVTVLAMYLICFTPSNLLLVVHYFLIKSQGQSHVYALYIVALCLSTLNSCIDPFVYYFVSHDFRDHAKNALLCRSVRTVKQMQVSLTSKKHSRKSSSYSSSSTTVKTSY
Method in brief: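 EA.hy926 monolayers (25,000 cells/well, 40–48 h) were loaded with 2 µM Fluo-4/AM for 40–50 min at 37 °C in HBSS-HEPES with 2.5 mM probenecid, pH 7.4. Antagonist in 10% DMSO vehicle was added for 15 min at 37 °C, then SLIGKV-NH2 (5 µM for curves, 3.16 µM for selectivity). Read at ex485/em525, 20 basal scans. Peak RFU/basal was normalised to a same-column vehicle well; curves from ≥3 repeats fitted by 4-parameter regression.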

[7] = biological target: T2, Proteinase-activated receptor 1 (Homo sapiens); assay: as §1; assay type: functional, cell-based; design: concentration or dose not given beside the values; method in brief: as §2
[8] = biological target: T2, Proteinase-activated receptor 1 (Homo sapiens); assay: Negative allosteric modulation of PAR1 in human EAhy926 cells assessed as inhibition of TFLLRN-NH2-induced intracellular calcium mobilization at 10 uM pretreated for 20 to 30 mins followed by compound washout and subsequent incubation for 10 mins prior to TFLLRN-NH2 addition measured at 5 secs interval for 250 secs by Fluo-4/AM dye based fluorescence assay; assay type: functional, cell-based
Method in brief: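 EA.hy926 cells grown 40–48 h to confluence, loaded with Fluo-4/AM in HBSS-HEPES with 2.5 mM probenecid for 40–50 min at 37 °C, washed. Antagonist or vehicle (10% DMSO) added for 20–30 min, then washed twice with buffer, 10 min at 37 °C each. TFLLRN-NH2 (5 μM) added; emission 525 nm (ex 485) read against basal.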

[9] = biological target: Proteinase-activated receptor 2 (Homo sapiens) (UniProt P55085); assay: Antagonist activity at PAR2 in human EAhy926 cells assessed as inhibition of SLIGKV-NH2-induced intracellular calcium mobilization at 10 uM pretreated for 15 mins followed by SLIGKV-NH2 addition measured at 5 secs interval for 250 secs by Fluo-4/AM dye based fluorescence assay; assay type: functional, cell-based
Method in brief: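 EA.hy926 monolayers were Fluo-4/AM-loaded (2 μM, with 2.5 mM probenecid in HBSS-HEPES) and pretreated 15 min at 37 °C with 10 μM antagonist in 10% DMSO vehicle. They were then stimulated with 3.16 μM SLIGKV-NH₂. Fluorescence (485/525 nm) was read every 5 s. The peak rise over basal, divided by basal, was normalized to the vehicle well.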

## NCC[C@H](NC(=O)[C@H](Cc1ccc(F)c(F)c1)NC(=O)Nc1ccc2c(CN3CCCC3)nn(Cc3c(Cl)cccc3Cl)c2c1)C(=O)NCc1ccccc1
[1]; read-out: IC50
  IC50: 0.02 µM
[2]
  inhibition: inactive
[3]
  inhibition: Active

## CCOC(=O)N[C@@H]1CC[C@@H]2[C@@H](C1)C[C@H]1C(=O)O[C@H](C)[C@H]1[C@H]2/C=C/c1ccc(-c2cccc(F)c2)cn1
[2]
  inhibition: inactive
[4]
  inhibition: inactive

## CC[C@H](C)[C@H](NC(=O)[C@H](CC1CCCCC1)NC(=O)c1ccno1)C(=O)NCc1ccccc1OC
[5]
  inhibition: inactive
[6]
  IC50: 1.7 µM

## CC(C)CC(=O)Nc1cccc(NC(=O)c2ccccc2Br)c1
[7]
  inhibition: 74%
[1]; read-out: IC50
  IC50: 3.16 µM
[8]
  inhibition: Active

## CCC(=O)Nc1cccc(NC(=O)c2ccccc2Br)c1
[7]
  inhibition: 68%
[1]; read-out: IC50
  IC50: 3.3 to 3.31 µM
[1]; read-out: pIC50 (converted)
  IC50: 3.16 µM

## C#CCCC(=O)NCC[C@H](NC(=O)[C@H](Cc1ccc(F)c(F)c1)NC(=O)Nc1ccc2c(CN3CCCC3)nn(Cc3c(Cl)cccc3Cl)c2c1)C(=O)NCc1ccccc1
[7]
  inhibition: 76%
[1]; read-out: pIC50 (converted)
  IC50: 0.316 µM

## Clc1ccc(Cn2c(Cc3ccccc3)nc3ccccc32)cc1
[5]
  inhibition: inactive

## CCCCNc1cccc(NC(=O)c2ccccc2Br)c1
[1]; read-out: IC50
  IC50: 0.97 µM
[9]
  inhibition: inactive
[8]
  inhibition: Active

## CCCCC(=O)Nc1cccc(NC(=O)c2ccccc2Br)c1
[7]
  inhibition: 49%

## C#CCCC(=O)Nc1cccc(NC(=O)c2ccccc2Br)c1
[7]
  inhibition: 79%
[1]; read-out: IC50
  IC50: 81 µM
[1]; read-out: pIC50 (converted)
  IC50: 100 µM

## CCCC(=O)Nc1cccc(NC(=O)c2ccccc2N=[N+]=[N-])c1
[7]
  inhibition: 77%
[1]; read-out: IC50
  IC50: 94 µM

## CCOc1cc2c(c(F)c1OCC)C(=N)N(CC(=O)c1cc(N3CCOCC3)c(OC)c(C(C)(C)C)c1)C2 [ATOPAXAR]
[7]
  inhibition: 94%
[1]; read-out: IC50
  IC50: 0.033 µM
[2]
  inhibition: inactive

## CCCC(=O)Nc1cccc(NC(=O)c2ccccc2Br)c1
[1]; read-out: IC50
  IC50: 0.85 µM
[9]
  inhibition: inactive
[8]
  inhibition: Active
